Results reported in ChEMBL document CHEMBL1126896, “Preparation and anti-HIV activity of O-acylated heparin and dermatan sulfate derivatives with low anticoagulant effect” (J Med Chem, 1993).

Key:
[1] = system: MT4; assay: Effective concentration to achieve 50% protection of MT-4 cells against the cytopathic effect of HIV-1; type: functional, cell-based
[2] = system: MT4; assay: Effective concentration to achieve 50% protection of MT-4 cells against the cytopathic effect of HIV-2; type: functional, cell-based
[3] = system: MT4; assay: Selectivity index for CC50 (cytotoxic concentration based on reduction of viability of mock-infected MT-4 cells) to that of EC50 against HIV-2; type: functional
In short: (§1)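 MT-4 cells at 3 × 10^5 cells/mL were infected with HIV-1 IIIB or HIV-2 ROD at 100 CCID50/mL, or mock-infected, alongside serial compound dilutions. Viability was read by MTT after 5 days at 37 °C. CC50 comes from mock-infected cells and EC50 from protection against cytopathicity. Index = CC50/EC50.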

[4] = system: MT4; assay: Selectivity index for CC50 (cytotoxic concentration based on the reduction of the viability of mock-infected MT-4 cells) to that of EC50 against HIV-1; type: functional; in short: as §1
[5] = system: HuT78; assay: Giant-cell formation between persistently HIV-1 infected HUT-78 cells and uninfected MOLT-4 cells; type: functional, cell-based
In short: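 MOLT-4 cells were co-cultured with an equal number of HUT-78 cells persistently infected with HIV-1 IIIB or HIV-2 ROD, with varying compound concentrations. Syncytia were counted by flow cytofluorography after 24 h. EC50 is the concentration giving 50% protection against giant-cell formation.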

[6] = In vitro anticoagulant activity determined by clotting test of activated partial thromboplastin time (APTT) on a pool of human plasma; type: functional
In short: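 Activated partial thromboplastin time clotting test on pooled human plasma, run on an automatic coagulometer. Activities were calculated according to the European Pharmacopoeia.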

[7] = Homo sapiens, MT4, read-out: EC50
[8] = Homo sapiens, HuT78, read-out: EC50

| Structure (SMILES) | EC50 ([1]; mt4) | EC50 ([2]; mt4) | Selectivity index [3] | Selectivity index [4] | EC50 ([5]; hut78) | APTT [6] | EC50 [1, 7] | EC50 [2, 7] | EC50 [5, 8] |
| --- | --- | --- | --- | --- | --- | --- | --- | --- | --- |
| CCCC(=O)OC/C(=C\C(=O)[O-])O[C@H]1O[C@H](COS(=O)(=O)[O-])[C@@H](O[C@@H]2O[C@@H](C(=O)[O-])[C@@H](O[C@H]3O[C@H](COS(=O)(=O)[O-])[C@@H](O[C@@H]4O[C@@H](C(=O)[O-])[C@@H](O[C@H]5O[C@H](CS(=O)(=O)[O-])[C@@H](O)[C@H](OC(=O)CCC)[C@H]5NS(=O)(=O)[O-])[C@H](OC(=O)CCC)[C@H]4OS(=O)(=O)[O-])[C@H](OC(=O)CCC)[C@H]3NS(=O)(=O)[O-])[C@H](OC(=O)CCC)[C@H]2OS(=O)(=O)[O-])[C@H](OC(=O)CCC)[C@H]1NS(=O)(=O)[O-].[Na+].[Na+].[Na+].[Na+].[Na+].[Na+].[Na+].[Na+].[Na+].[Na+].[Na+] (stereo in doubt; 4k) | 0.51 µg/mL | 0.26 µg/mL | >1923 | >980 | 2 µg/mL | 29.3 IU mg-1 |  |  |  |
| COC1C(NC(C)=O)C(OC2C(C(=O)[O-])OC(OC3C(NC(C)=O)C(OC4C(C(=O)[O-])OC(C)C(OC(=O)CCC(=O)[O-])C4O)OC(COC(=O)CCC(=O)[O-])C3OS(=O)(=O)[O-])C(OC(=O)CCC(=O)[O-])C2OC(=O)CCC(=O)[O-])OC(COC(=O)CCC(=O)[O-])C1OS(=O)(=O)[O-].[Na+].[Na+].[Na+].[Na+].[Na+].[Na+].[Na+].[Na+].[Na+] (configuration not stated) |  |  | 2 | 1.7 |  | 9 IU mg-1 | 150 µg/mL | 50.4 µg/mL |  |
| CCCC(=O)OC/C(=C\C(=O)[O-])O[C@H]1O[C@H](COS(=O)(=O)[O-])[C@@H](O[C@@H]2O[C@@H](C(=O)[O-])[C@@H](O[C@H]3O[C@H](COS(=O)(=O)[O-])[C@@H](O[C@@H]4O[C@@H](C(=O)[O-])[C@@H](O[C@H]5O[C@H](CS(=O)(=O)[O-])[C@@H](O)[C@H](OC(=O)CCC)[C@H]5NS(=O)(=O)[O-])[C@H](OC(=O)CCC)[C@H]4OS(=O)(=O)[O-])[C@H](OC(=O)CCC)[C@H]3NS(=O)(=O)[O-])[C@H](OC(=O)CCC)[C@H]2OS(=O)(=O)[O-])[C@H](OC(=O)CCC)[C@H]1NS(=O)(=O)[O-].[Na+].[Na+].[Na+].[Na+].[Na+].[Na+].[Na+].[Na+].[Na+].[Na+].[Na+] (stereo in doubt; 3c) |  | 1.17 µg/mL | 282 | 1032 | 60.4 µg/mL | 7 IU mg-1 |  |  |  |
| CCCC(=O)OC/C(=C\C(=O)[O-])O[C@H]1O[C@H](COS(=O)(=O)[O-])[C@@H](O[C@@H]2O[C@@H](C(=O)[O-])[C@@H](O[C@H]3O[C@H](COS(=O)(=O)[O-])[C@@H](O[C@@H]4O[C@@H](C(=O)[O-])[C@@H](O[C@H]5O[C@H](CS(=O)(=O)[O-])[C@@H](O)[C@H](OC(=O)CCC)[C@H]5NS(=O)(=O)[O-])[C@H](OC(=O)CCC)[C@H]4OS(=O)(=O)[O-])[C@H](OC(=O)CCC)[C@H]3NS(=O)(=O)[O-])[C@H](OC(=O)CCC)[C@H]2OS(=O)(=O)[O-])[C@H](OC(=O)CCC)[C@H]1NS(=O)(=O)[O-].[Na+].[Na+].[Na+].[Na+].[Na+].[Na+].[Na+].[Na+].[Na+].[Na+].[Na+] (stereo in doubt; 3b) | 0.32 µg/mL | 1.94 µg/mL | 185 | 1121 |  | 5 IU mg-1 |  |  |  |
| CCCC(=O)OC/C(=C\C(=O)[O-])O[C@H]1O[C@H](COS(=O)(=O)[O-])[C@@H](O[C@@H]2O[C@@H](C(=O)[O-])[C@@H](O[C@H]3O[C@H](COS(=O)(=O)[O-])[C@@H](O[C@@H]4O[C@@H](C(=O)[O-])[C@@H](O[C@H]5O[C@H](CS(=O)(=O)[O-])[C@@H](O)[C@H](OC(=O)CCC)[C@H]5NS(=O)(=O)[O-])[C@H](OC(=O)CCC)[C@H]4OS(=O)(=O)[O-])[C@H](OC(=O)CCC)[C@H]3NS(=O)(=O)[O-])[C@H](OC(=O)CCC)[C@H]2OS(=O)(=O)[O-])[C@H](OC(=O)CCC)[C@H]1NS(=O)(=O)[O-].[Na+].[Na+].[Na+].[Na+].[Na+].[Na+].[Na+].[Na+].[Na+].[Na+].[Na+] (stereo in doubt; 4b) | 20.9 µg/mL |  | >50000 | >24 | 17.4 µg/mL | 1.5 IU mg-1 |  |  |  |
| COC1C(NC(C)=O)C(OC2C(C(=O)[O-])OC(OC3C(NC(C)=O)C(OC4C(C(=O)[O-])OC(C)C(OC(C)=O)C4O)OC(COC(C)=O)C3OS(=O)(=O)[O-])C(OC(C)=O)C2OC(C)=O)OC(COC(C)=O)C1OS(=O)(=O)[O-].[Na+].[Na+].[Na+].[Na+] (configuration not stated) |  |  | 5.7 |  |  | 1.7 IU mg-1 | > 500 µg/mL | 88 µg/mL | > 50 µg/mL |
| CCCCCCCC(=O)OC/C(=C\C(=O)[O-])OC1OC(COS(=O)(=O)[O-])C(OC2OC(C(=O)[O-])C(OC3OC(COS(=O)(=O)[O-])C(OC4OC(C(=O)[O-])C(OC5OC(CS(=O)(=O)[O-])C(O)C(OC(=O)CCCCCCC)C5NS(=O)(=O)[O-])C(OC(=O)CCCCCCC)C4OS(=O)(=O)[O-])C(OC(=O)CCCCCCC)C3NS(=O)(=O)[O-])C(OC(=O)CCCCCCC)C2OS(=O)(=O)[O-])C(OC(=O)CCCCCCC)C1NS(=O)(=O)[O-].[Na+].[Na+].[Na+].[Na+].[Na+].[Na+].[Na+].[Na+].[Na+].[Na+].[Na+] (configuration not stated) |  |  | >1 | 6 |  |  | 3.3 µg/mL | > 23.2 µg/mL | 20 µg/mL |
| CCCC(=O)OC/C(=C\C(=O)[O-])O[C@H]1O[C@H](COS(=O)(=O)[O-])[C@@H](O[C@@H]2O[C@@H](C(=O)[O-])[C@@H](O[C@H]3O[C@H](COS(=O)(=O)[O-])[C@@H](O[C@@H]4O[C@@H](C(=O)[O-])[C@@H](O[C@H]5O[C@H](CS(=O)(=O)[O-])[C@@H](O)[C@H](OC(=O)CCC)[C@H]5NS(=O)(=O)[O-])[C@H](OC(=O)CCC)[C@H]4OS(=O)(=O)[O-])[C@H](OC(=O)CCC)[C@H]3NS(=O)(=O)[O-])[C@H](OC(=O)CCC)[C@H]2OS(=O)(=O)[O-])[C@H](OC(=O)CCC)[C@H]1NS(=O)(=O)[O-].[Na+].[Na+].[Na+].[Na+].[Na+].[Na+].[Na+].[Na+].[Na+].[Na+].[Na+] (stereo in doubt; 2d) | 0.35 µg/mL |  |  | >1430 | 2.6 µg/mL | 12 IU mg-1 |  |  |  |
| CCCC(=O)OC/C(=C\C(=O)[O-])O[C@H]1O[C@H](COS(=O)(=O)[O-])[C@@H](O[C@@H]2O[C@@H](C(=O)[O-])[C@@H](O[C@H]3O[C@H](COS(=O)(=O)[O-])[C@@H](O[C@@H]4O[C@@H](C(=O)[O-])[C@@H](O[C@H]5O[C@H](CS(=O)(=O)[O-])[C@@H](O)[C@H](OC(=O)CCC)[C@H]5NS(=O)(=O)[O-])[C@H](OC(=O)CCC)[C@H]4OS(=O)(=O)[O-])[C@H](OC(=O)CCC)[C@H]3NS(=O)(=O)[O-])[C@H](OC(=O)CCC)[C@H]2OS(=O)(=O)[O-])[C@H](OC(=O)CCC)[C@H]1NS(=O)(=O)[O-].[Na+].[Na+].[Na+].[Na+].[Na+].[Na+].[Na+].[Na+].[Na+].[Na+].[Na+] (stereo in doubt; 4j) |  | 0.21 µg/mL | 2381 |  | 10.7 µg/mL | 19.8 IU mg-1 |  |  |  |
| CC(=O)N[C@H]1[C@@H](O[C@H]2[C@H](O)[C@@H](OC(C)=O)[C@H](O[C@H]3[C@@H](OS(=O)(=O)[O-])[C@@H](NS(=O)(=O)[O-])[C@@H](O[C@H]4[C@H](O)[C@@H](OS(=O)(=O)[O-])[C@H](O[C@H]5[C@H](O)[C@@H](CO)O[C@@H]5COS(=O)(=O)[O-])O[C@H]4C(=O)[O-])O[C@@H]3COS(=O)(=O)[O-])O[C@@H]2C(=O)[O-])O[C@H](COS(=O)(=O)[O-])[C@@H](O[C@@H]2O[C@@H](C(=O)[O-])[C@@H](O)[C@H](O)[C@H]2OC(C)=O)[C@@H]1O.[Na+].[Na+].[Na+].[Na+].[Na+].[Na+].[Na+].[Na+].[Na+] |  |  |  | >8 |  | 11 IU mg-1 | 77 µg/mL |  |  |
| CCCC(=O)OC/C(=C\C(=O)[O-])O[C@H]1O[C@H](COS(=O)(=O)[O-])[C@@H](O[C@@H]2O[C@@H](C(=O)[O-])[C@@H](O[C@H]3O[C@H](COS(=O)(=O)[O-])[C@@H](O[C@@H]4O[C@@H](C(=O)[O-])[C@@H](O[C@H]5O[C@H](CS(=O)(=O)[O-])[C@@H](O)[C@H](OC(=O)CCC)[C@H]5NS(=O)(=O)[O-])[C@H](OC(=O)CCC)[C@H]4OS(=O)(=O)[O-])[C@H](OC(=O)CCC)[C@H]3NS(=O)(=O)[O-])[C@H](OC(=O)CCC)[C@H]2OS(=O)(=O)[O-])[C@H](OC(=O)CCC)[C@H]1NS(=O)(=O)[O-].[Na+].[Na+].[Na+].[Na+].[Na+].[Na+].[Na+].[Na+].[Na+].[Na+].[Na+] (stereo in doubt; 4a) | 115 µg/mL |  | > 7140 | >4 | > 100 µg/mL | 0.3 IU mg-1 |  |  |  |
